Hits are enriched below; roughly 2.7% of the tested compounds scored in any of these assays.
Yeast lifespan up – yeast lifespan extension; inhibition of the nicotinamide effect, % at 10 µM; actives 0.68% (n = 130,000); S. cerevisiae growth with nicotinamide, OD615; deaD strain in restrictive glucose medium;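 active = inhibition above a set limit, placed 3 SD over the median of all compounds, cut at about 26% in these data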;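 also: 0% = nicotinamide-treated wells and 100% = cells grown without nicotinamide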
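Buffer or medium: CSMM-D glucose medium, restrictive; test system: modified budding yeast, DeaD strain; compound: single dose 10 µM compound, 0.25% DMSO; schedule: culture preincubation 4 h, compound exposure 48 h, both 30 °C; detection: optical density (absorbance) at 615 nm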
RAM inhibit – blocks the yeast RAM network | AID 868 | actives 1.8% (n = 190,000) | S. cerevisiae dse1pr::URA3 reporter, 5-FOA growth OD615, 2 d; analog-sensitive cbk1-as2 kinase mutant strain | inhibition, % at 50 µM;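 active = inhibition above a set limit, 3 SD over mean compound inhibition, cut at about 8.4% in these data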;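 also: 0% = DMSO-only wells with no growth and 100% = 10 µM 1-NA-PP1 full growth; inhibition rescues growth on 5-FOA so higher OD means more RAM inhibition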
sdo1 growth – compounds rescuing growth of sdo1-depleted yeast, bone marrow failure model; S. cerevisiae sdo1-depleted JHY4D growth rescue, OD600 30 h; active compounds read high; pdr5 snq2 efflux-pump mutant strain; z-score at 10 µM; actives 0.21% (n = 140,000);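 active = z-score above 3 at both the 24 hr and the 30 hr optical density reads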;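 also: z-score against mean and SD of all compound wells on the same plate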
BB579 growth dn – chemicals that inhibit yeast BB579 growth in restrictive medium (lifespan-shortening candidates). S. cerevisiae BB579 growth, OD615, 48 h. inhibition, % at 10 µM. actives 0.51% (n = 140,000);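 active = inhibition above a set limit, 3 SD over the mean compound inhibition, cut at about 44% in these data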
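Detection: OD615 turbidity measurement; Material: Saccharomyces cerevisiae DeaD strain BB579, replicative lifespan model yeast; Timing: 48 h exposure, 30 °C; Doses: single 10 µM dose; Medium: CSMM-D restrictive synthetic medium containing dextrose (glucose); Controls: amphotericin B at 10 µg/mL as positive control.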
The depositor's hits bear a star.

CCOC(=O)c1sc2ccccc2c1OC(=O)c1ccc(C)cc1 was read as Yeast lifespan up 4, RAM inhibit 8.7*, sdo1 growth -0.56 and BB579 growth dn -32.
For COc1cc(NS(=O)(=O)c2ccc(NC(=S)NC(=O)/C=C/c3ccc(OC)c(OC)c3)cc2)ncn1 the results were RAM inhibit 6.
For COC(CNC(=O)C(=O)NCC1OCCN1C(=O)c1ccc(Cl)cc1)OC (stereo not given) the results were Yeast lifespan up -2, RAM inhibit 1, sdo1 growth 0.41 and BB579 growth dn -5.
For COc1ccc(N(CC(=O)NC2CCCC2)C(=O)Cn2nnc(-c3ccc(C)cc3)n2)cc1OC the results were Yeast lifespan up -7, RAM inhibit 5, sdo1 growth -0.07 and BB579 growth dn -12.
For O=C1c2cccc3c(Cl)ccc(c23)C(=O)N1O the results were Yeast lifespan up -10, RAM inhibit 0, sdo1 growth -1 and BB579 growth dn 82*.
Cc1cc(C(=O)NNC2CC(=O)N(c3ccc4ccccc4c3)C2=O)c(C)o1 (stereo not given) was read as RAM inhibit 0.
For CCOC(=O)c1ccc(NC(=O)C(C)N2C(=O)c3ccccc3C2=O)cc1 (stereo not given) the results were Yeast lifespan up 27*, RAM inhibit 2, sdo1 growth 0.86 and BB579 growth dn -54.
For CC(=O)Nc1ncnc2c1c(-c1ccc(Cl)cc1)nn2C(C)(C)C the results were RAM inhibit 8.9*.
For Fc1cccc(CO/N=C/c2c(-c3ccccc3)nc3ccc(Cl)cn23)c1 the results were Yeast lifespan up 4, RAM inhibit 9.1*, sdo1 growth 2 and BB579 growth dn -47.
For O=C(Nc1cccc(C(=O)O)c1)/C(=C/c1ccc([N+](=O)[O-])cc1)NC(=O)c1ccccc1 the results were RAM inhibit 9.9*.
For Cc1cc(C)cc(-c2nc(-c3ccncc3)no2)c1 the results were Yeast lifespan up -10, RAM inhibit 2, sdo1 growth -0.27 and BB579 growth dn -19.
Screening CCOC(=O)c1c(NC(=O)c2ccccc2C)sc2c1CC(C)(C)OC2 returned Yeast lifespan up -4, RAM inhibit 8.8*, sdo1 growth -0.24 and BB579 growth dn -49.
COc1ccc(CCNC(=O)Cc2ccc(OCc3ccccc3)c(OC)c2[N+](=O)[O-])cc1OCc1ccccc1 was read as Yeast lifespan up -5, RAM inhibit 9.1*, sdo1 growth -0.43 and BB579 growth dn -61.
Cn1c(SCC(=O)NNC(=O)Cc2ccccc2)nc2ccccc2c1=O was read as RAM inhibit -1.
Screening CCOC(=O)C1(Cc2ccccc2C)CCCN(Cc2ccc(NC(C)=O)cc2)C1 (stereo not given) returned RAM inhibit 2.
Screening CC(C)C(C(=O)Nc1ccc(N2CCOCC2)cc1)N1C(=O)c2ccccc2C1=O (stereo not given) returned Yeast lifespan up 3, RAM inhibit 9.3*, sdo1 growth -0.64 and BB579 growth dn -48.
For COc1cccc(OCCNc2cc(N3CCCCC3)ccc2[N+](=O)[O-])c1 the results were Yeast lifespan up -12, RAM inhibit 10*, sdo1 growth -0.05 and BB579 growth dn -26.
Screening COc1ccc(C(=O)NCC(=O)OCc2ccccc2F)cc1 returned RAM inhibit 0.
Screening Cn1c(N2CCOCC2)c(/C=N/OC(=O)c2ccc(F)cc2)c2ccccc21 returned Yeast lifespan up -23, RAM inhibit 1, sdo1 growth -1 and BB579 growth dn 85*.
For Cc1ccc(NC2=C(Cl)C(=O)OC2NC(=O)c2ccccc2)cc1 (stereo not given) the results were RAM inhibit 9.3*, sdo1 growth 1.4 and BB579 growth dn -14.
`CCC(C)N1C(=O)S/C(=C/c2ccc(N3CCOCC3)cc2C)C1=O` (stereo not given) gave Yeast lifespan up -2, RAM inhibit 8, sdo1 growth -0.36 and BB579 growth dn -25.
Screening Cc1ccc(C(=O)OCC(=O)NCc2ccco2)cc1 returned Yeast lifespan up 56*, RAM inhibit 2, sdo1 growth -0.14 and BB579 growth dn -29.
For Cc1ccc(C(=O)/C=C/c2ccc(-c3ccc(C)cc3)o2)cc1 the results were Yeast lifespan up 28*, RAM inhibit 7, sdo1 growth -0.22 and BB579 growth dn -16.
Screening CCOC(=O)c1c(NC(=S)Nc2ccccc2)sc(C)c1C returned RAM inhibit 9.6*, sdo1 growth 0.61 and BB579 growth dn -9.
N#C/C(C(N)=O)=c1/ccc2c(c1)N1C3=C(CCCC3)CC3CCCCC31N=2 (stereo not given) was read as Yeast lifespan up 37*, RAM inhibit 8, sdo1 growth -1.7 and BB579 growth dn -19.
CCOC(=O)/C(=N\Nc1cccc(C(F)(F)F)c1)N1CCOCC1 was read as RAM inhibit 2.
COc1ccc(Cc2nnc(Nc3ccc4c(c3)OCCO4)[nH]c2=O)cc1 was read as RAM inhibit 3.
`COc1ccc(OCCNc2cc(N3CCCCC3)ccc2[N+](=O)[O-])cc1` gave Yeast lifespan up 1, RAM inhibit 11*, sdo1 growth -0.18 and BB579 growth dn -53.
For CCOC(=O)c1c(-c2ccco2)csc1NC(=O)CSc1nnc(N)s1 the results were Yeast lifespan up -14, RAM inhibit 10*, sdo1 growth -0.8 and BB579 growth dn -29.
Screening NC(=O)NCc1ccc(Cl)cc1 returned Yeast lifespan up 59*, RAM inhibit 0, sdo1 growth 0.39 and BB579 growth dn 1.
Screening CC(C)(C)c1ccc(-c2nc(-c3ccncc3)no2)cc1 returned RAM inhibit -2, sdo1 growth -0.6 and BB579 growth dn 68*.
CCOCCCNC(=O)CN1C(=O)/C(=C\c2ccc(C)cc2)Sc2ccccc21 was read as Yeast lifespan up 3, RAM inhibit 8, sdo1 growth -1.1 and BB579 growth dn -38.
Screening Cc1ccc(CC(=O)NCCS(=O)c2ccc(C)cc2)cc1 (stereo not given) returned RAM inhibit 2.
O=C1NC(c2ccccc2)=C(c2nc3ccccc3s2)C(c2ccc(F)cc2)N1 (stereo not given) was read as Yeast lifespan up 15, RAM inhibit 6, sdo1 growth -1.8 and BB579 growth dn -11.
`O=C(NCCN1CCOCC1)c1ccc(N2CCCC2)c([N+](=O)[O-])c1` gave RAM inhibit 1.
For COC(=O)c1ccc(N2CCCCC2)c(NS(=O)(=O)c2ccc(C)cc2)c1 the results were Yeast lifespan up 7, RAM inhibit 11*, sdo1 growth -1.5 and BB579 growth dn -70.

Assay outcomes (PubChem BioAssay)
